Data set [1] is described as follows: Toxicity in human CD4+ T-cells assessed as increase in ratio of CD69+ cells incubated for 24 hrs by flow cytometry. The data set is classed as cell-based. Particulars: cd4+ t cell. The method, boiled down: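 Primary CD4+ T-cells from healthy donors treated with drug for 24 h. Cells stained with anti-CD25 and anti-CD69 antibodies (plus CD3, CD4, HLA-DR) for 30 min on ice, then marker-positive proportions quantified by flow cytometry.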

Data set [2] addresses T1, Protein kinase C (PKC) (Homo sapiens) (UniProt O94806+P41743+P17252+P05129+Q05655+P05771+Q05513+Q02156+P24723+Q15139+Q04759). Description: Activation of PKC in human J-Lat 6.3 cells infected with latent HIV-1 assessed as reversal of HIV-1 latency by measuring increase of GFP-positive cells at 10 uM in presence of PKC delta inhibitor Rottlerin incubated for 24 hrs by flow cytometry. The data set is classed as cell-based. The method, boiled down: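 J-Lat 6.3 cells pretreated 3 h with a PKC inhibitor: Gö 6983 1 µM, Gö 6976 1 µM, GF 109203X 1 µM, PKCθ/δ inhibitor 10 µM, or Rottlerin 1 µM. Then exposed to 10 µM compound for 24 h; GFP-positive cells counted by flow cytometry. Mean ± S.D.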

Data set [3] is described as follows: Toxicity in human CD4+ T-cells assessed as elevation of supernatant cytokine concentrations of IL-13 incubated for 24 hrs by bead-based immunoassay. Particulars: cd4+ t cell. The method, boiled down: (§1)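 Purified CD4+ T-cells from healthy donors treated 24 h with 1 μm drug, 1 μm JQ1, or the combination. IL-2, IL-5, IL-6, IL-13, TNFα and IFN-γ in supernatants measured by flow-cytometry bead-based Th1/Th2 immunoassay. Run in duplicate.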

In a further data set the test system is ACH-2 cell line. Description: Induction of apoptosis in human ACH-2 cells at 1 uM incubated for 48 hrs after pre-incubated for 2 hrs with 20 uM caspase inhibitor Q-VD-Oph by propidium iodide/annexin-V staining based flow cytometry. The class given is functional, cell-based. In short, it runs like this:
(§2)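 ACH-2 or U1 cells pretreated 2 h with 20 µM pan-caspase inhibitor Q-VD-Oph, then exposed to 1 µM compound for 48 h. Annexin-V/PI staining by flow cytometry; apoptotic proportions compared with and without Q-VD-Oph. Mean ± S.D.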
(In flow cytometry, cells or beads pass a laser one at a time.)

The target in data set [4] is T1, Protein kinase C (PKC) (Homo sapiens). Kind of data set: Activation of PKC in human J-Lat 10.6 cells infected with latent HIV-1 assessed as reversal of HIV-1 latency by measuring increase of GFP-positive cells at 100 to 400 nM in presence of 10 nM Panobinostat incubated for 24 hrs by flow cytometry. The data set is classed as cell-based. Particulars: filed as activator, dose 100-400 nM.

The test system of data set [5] is U1. Kind of data set: Induction of apoptosis in human U1 cells assessed as caspase-3 activation at 1 uM incubated for 24 hrs by flow cytometry. The class given is functional. The method, boiled down: (§3)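 Cells fixed in 1% paraformaldehyde, permeabilized, stained 30 min on ice with anti-active caspase-3 mAb, and analysed by flow cytometry. Three independent experiments.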

The test system of data set [6] is U1. Kind of data set: Induction of apoptosis in human U1 cells at 1 uM incubated for 48 hrs after pre-incubated for 2 hrs with 20 uM caspase inhibitor Q-VD-Oph by propidium iodide/annexin-V staining based flow cytometry. The data set is classed as functional, cell-based. The method, boiled down:
as §2

In data set [7] the target is T1, Protein kinase C (PKC) (Homo sapiens). Kind of data set: Synergistic activation of PKC in human U1 cells infected with latent HIV-1 assessed as reversal of HIV-1 latency by measuring increase in p24 antigen level at 25 nM incubated for 48 hrs in presence of 100 nM JQ1 by chemiluminescent enzyme immunoassay relative to compound alone. The data set is classed as cell-based. The following applies: filed as activator. In short, it runs like this: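 U1 cells at 5 × 10^5 cells/ml incubated 48 h with test agent alone or plus 100 nm JQ1. Supernatant p24 antigen quantified by automated immunoassay. Fold reactivation computed versus the same agent without JQ1. Mean ± S.D. of three independent experiments.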

Data set [8] has as its target Protein kinase C (PKC). Kind of data set: Activation of PKC in human J-Lat 6.3 cells infected with latent HIV-1 assessed as reversal of HIV-1 latency by measuring increase of GFP-positive cells at 1 to 10000 nM incubated for 24 hrs by flow cytometry. The class given is cell-based. In short, it runs like this:
(§4)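 J-Lat 10.6 or J-Lat 6.3 cells (5 × 10^5 cells/ml) incubated 24 h with graded drug concentrations; % GFP-positive cells determined by flow cytometry. Means ± S.D. of three independent experiments.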

The test system of data set [9] is J-Lat 6.3. Kind of data set: Induction of apoptosis in human J-Lat 6.3 cells assessed as caspase-3 activation at 1 uM incubated for 24 hrs by flow cytometry. The data set is classed as functional. The method, boiled down: as §3
Data set [10] deals with T1, Protein kinase C (PKC) (Homo sapiens). Kind of data set: Activation of PKC in human J-Lat 10.6 cells infected with latent HIV-1 assessed as reversal of HIV-1 latency by measuring increase of GFP-positive cells at 400 nM incubated for 24 hrs by flow cytometry. Particulars: filed as activator. The data set is classed as cell-based.
For data set [11], the system named is J-Lat 6.3. Kind of data set: Induction of apoptosis in human J-Lat 6.3 cells assessed as caspase-3 activation at 1 uM incubated for 24 hrs by flow cytometry (reference value: 2.43%). The class given is functional. In short, it runs like this: as §3
The next data set relates to CD4+ T cell. Kind of data set: Induction of apoptosis in CCL19-induced human CD4+ T-cells infected with latent HIV-1 assessed as caspase-3 activation at 1 uM incubated for 48 hrs by FACS. The class given is functional, cell-based. The method, boiled down: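 Latency model: healthy-donor CD4+ T-cells given 100 nM CCL19 for 2 days, infected with HIV-1 NL4-3, kept 5 days in IL-2. Stimulated 2 days with 1 µM drug or 100 nM PMA plus 2 µM ionomycin. Cells fixed and permeabilized, co-stained with anti-p24 and anti-active caspase-3 mAbs; active caspase-3 read by flow cytometry separately in p24+ and p24− cells. Two donors.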

A short description of data set [12]: Toxicity in human CD4+ T-cells assessed as elevation of supernatant cytokine concentrations of TNFalpha incubated for 24 hrs by bead-based immunoassay. Particulars: cd4+ t cell. In short, it runs like this: as §1
Data set [13] concerns the target T1, Protein kinase C (PKC) (Homo sapiens). Kind of data set: Synergistic activation of PKC in CD4+ T-cells purified from HIV-infected patient assessed as increase in transcription of HIV mRNA at 5 uM incubated for 24 hrs by qRT-PCR method. The following applies: CD4+ T cell, filed as activator. The data set is classed as cell-based. In short, it runs like this: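 CD4+ T-cells purified from PBMC of patients on cART for at least 5 years with plasma viral load <20 copies/ml. Cells plated at 2.5 × 10^6 cells/ml and treated 24 h, alone or with 1 μm JQ1. Intracellular HIV RNA measured by qRT-PCR against a plasmid standard curve, normalised per ng input RNA, relative to untreated cells. Synergy assessed by Bliss independence model.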
Background: In qPCR the cycle at which signal appears reflects the starting amount.

In data set [14] the target is Protein kinase C (PKC). Kind of data set: Activation of PKC in human J-Lat 10.6 cells infected with latent HIV-1 assessed as reversal of HIV-1 latency by measuring increase of GFP-positive cells at 1 to 10000 nM incubated for 24 hrs by flow cytometry. The data set is classed as cell-based. The method, boiled down:
as §4

In data set [15] the test system is U1. Description: Induction of apoptosis in human U1 cells at 1 uM incubated for 48 hrs by propidium iodide/annexin-V staining based flow cytometry (reference value: 3.16%). The class given is functional.
Data set [16] in a line: Toxicity in human CD4+ T-cells assessed as elevation of supernatant cytokine concentrations of IL-13 incubated for 24 hrs in presence of JQ1 by bead-based immunoassay. The following applies: cd4+ t cell. In short, it runs like this:
as §1

Data set [17] in a line: Toxicity in human CD4+ T-cells assessed as increase in dead cells at 1 uM in presence of JQ1. The data set is classed as cell-based. Particulars: cd4+ t cell. The method, boiled down: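 Primary cells exposed 24 h to 1 μm drug, 1 μm JQ1, or both (1 μm each). Dead cells scored by propidium iodide staining.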

Active and inactive are the calls of the source. No cut-off for these calls is given here.

For `CCCCCCCCCCc1ccc2c(c1)N(C)[C@@H](C(C)C)C(=O)N[C@H](CO)C2`, the Activity result in data set [1] was “Non-Toxic”; in [3] it was “Toxic”; in the data set on U1 [5] it was 24.9%; in the data set on J-Lat 6.3 [9] it was 12.2%; in data set [10], 42.2%; in the data set with J-Lat 6.3 [11] it was 21.9%. Moreover, the Activity entry is given as “Toxic” in [12], 28.4% in the data set on U1 [15], “Non-Toxic” in [16] and “Non-Toxic” in data set [17]. Also, the result (in data set [2]; with ACH-2 cell line; in the data set on U1 [6]) was inactive. Moreover, the outcome (in data set [4]; in the data set with CD4+ T cell) was Active. For the same compound, the results for the fold change (FC) in data set [7] and in [13] were 22.9 and 1.4, respectively. Also, the EC50 stood at 6.3 µM on Protein kinase C (PKC) [8] and 10.6 µM on Protein kinase C (PKC) [14].

Usually EC50 stands for the concentration at which the effect is half-maximal.

These data come from ChEMBL document CHEMBL5674882, “Benzolactam-related compounds promote apoptosis of HIV-infected human cells via protein kinase C-induced HIV latency reversal” (J Biol Chem, 2019).
